Assay [1] has as its target T1, WD repeat-containing protein 5 (Homo sapiens, UniProt P61964). Description: Inhibition of WDR5 in human HEK293T cells assessed as reduction in WDR5-MYC interaction at 5 uM incubated for 24 hrs by immunoprecipitation analysis. Type of assay: cell-based. As to conditions: HEK-293T. The gist of the method: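 Intact HEK293 cells (WDR5-FLAG/c-MYC-HA) at ~70% confluence, PBS-washed, treated 24 h with 5 μM compound in OptiMEM; lysates α-FLAG immunoprecipitated overnight at 4 °C, MYC co-precipitation immunoblotted, input blotted for MYC levels; normalized to vehicle; minimum two biological repeats.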

Assay [2] concerns the target T1, WD repeat-containing protein 5. Description: Inhibition of N-terminal FLAG-tagged human full-length WDR5 expressed in HEK293T cells harboring human C-terminal HA-tagged c-MYC assessed as reduction in WDR5-MYC interaction at 50 uM by immunoprecipitation analysis. Conditions: HEK-293T.
For assay [3], the target named is MLL1-ASH2L/RbBP5/WDR5/DPY30 (Homo sapiens) (UniProt P61964+Q03164+Q9UBL3+Q15291+Q9C005). In words: Inhibition of MLL1/WDR5/RBBP5/ASH2L/DPY30 complex (unknown origin) assessed as reduction in histone methyltransferase activity. Format: protein assay.
Assay [4] deals with T1, WD repeat-containing protein 5. Description: Inhibition of N-terminal FLAG-tagged human full-length WDR5 expressed in HEK293T cells harboring human C-terminal HA-tagged c-MYC assessed as reduction in MYC recruitment RPL5 binding site at 20 uM incubated for 10 hrs by chromatin immunoprecipitation analysis. Type of assay: cell-based. As to conditions: HEK-293T. The gist of the method:
(§1)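 HEK293 cells expressing HA-MYC and GFP grown to ~70% confluence, PBS-washed, treated 10 h in OptiMEM. Crosslinked 1% formaldehyde 10 min at room temperature, quenched with 125 mM glycine. Sonicated chromatin, α-HA ChIP; qPCR percent input against a 30-fold dilution of decrosslinked chromatin. One-tailed t-test; minimum three independent biological repeats.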

Assay [5] has the same target. Description: Inhibition of N-terminal FLAG-tagged human full-length WDR5 expressed in HEK293T cells harboring human C-terminal HA-tagged c-MYC assessed as reduction in MYC recruitment ZFPM1 binding site at 20 uM incubated for 10 hrs by chromatin immunoprecipitation analysis. Type of assay: cell-based. As to conditions: HEK-293T. Put shortly:
as §1

For assay [6] the target is unchanged. In words: Inhibition of N-terminal FLAG-tagged human full-length WDR5 expressed in HEK293T cells harboring human C-terminal HA-tagged c-MYC assessed as reduction in MYC recruitment […] binding site at 20 uM incubated for 10 hrs by chromatin immunoprecipitation analysis. Type of assay: cell-based. Conditions: HEK-293T. The gist of the method: as §1
Assay [7] shares this target. Description: Inhibition of N-terminal FLAG-tagged human full-length WDR5 expressed in HEK293T cells harboring human C-terminal HA-tagged c-MYC assessed as reduction in MYC recruitment C7orf40 binding site at 20 uM incubated for 10 hrs by chromatin immunoprecipitation analysis. Type of assay: cell-based. Conditions: HEK-293T. The gist of the method:
as §1

The target is the same in assay [8]. Description: Inhibition of N-terminal FLAG-tagged human full-length WDR5 expressed in HEK293T cells harboring human C-terminal HA-tagged c-MYC assessed as reduction in MYC recruitment RPS14 binding site at 20 uM incubated for 10 hrs by chromatin immunoprecipitation analysis. Format: cell-based. As to conditions: HEK-293T. The gist of the method: as §1
Assay [9] has the same target. Description: Inhibition of N-terminal FLAG-tagged human full-length WDR5 expressed in HEK293T cells harboring human C-terminal HA-tagged c-MYC assessed as reduction in MYC recruitment RNPS1 binding site at 20 uM incubated for 10 hrs by chromatin immunoprecipitation analysis. As to conditions: HEK-293T. Format: cell-based. Put shortly: as §1
The target is the same in assay [10]. In words: Binding affinity to recombinant human His/FLAG-tagged WDR5 (22 to 334 residues) expressed in Escherichia coli expression system using FITC-AHx-SEEEIDVVSV as substrate by fluorescence polarization assay.

SMILES strings stand for the structures. Activity calls are given as the source filed them. The calls are words filed in the database; no cut-off is given here.

In the case of `O=S(=O)(Nc1cnn(C2CCCC2)c1)c1cc(Br)cc(Cl)c1O`, the inhibition entry in assay [1] is “inactive”. In addition, the inhibition entry in [2] and in [3] was “Active” in each case.
As to `CS(=O)(=O)c1nc(NS(=O)(=O)c2cc(Br)cc(Cl)c2O)cn1C1CCCC1`, the inhibition entry in assay [4], in [1], in assay [7], in assay [8], in assay [2] and in [3] was “Active” in each case. Further, the inhibition entry in [9] was “Active”. Moreover, the inhibition entry in assay [5] and in [6] was “inactive” each time.
`CNC(=O)c1nc(NS(=O)(=O)c2cc(Br)cc(Cl)c2O)cn1C1CCCC1`: the inhibition entry in assay [1], in assay [2] and in assay [3] was “Active” in each case.
As to `O=S(=O)(Nc1cn(CC2CCCO2)cn1)c1cc(Br)cc(Cl)c1O` (configuration not stated), the Kd (commonly the constant that tells how readily two partners part at equilibrium) in assay [10] is 8 µM.
Turning to `CCOC(=O)c1nc(NS(=O)(=O)c2cc(Br)cc(Cl)c2O)cn1C1CCCC1`, the inhibition result in assay [1], in assay [2] and in assay [3] was “Active” in each case.
`O=S(=O)(Nc1nc2ccccc2s1)c1cc(Br)cc(Cl)c1O`: in [10], the Kd turned out to be 32 µM.
Same read-out and setting: with `O=S(=O)(Nc1cn(C(C2CC2)C2CC2)cn1)c1cc(Br)cc(Cl)c1O` the figure was 1.2 µM.
Still for that read-out and setting: with `O=S(=O)(Nc1cn(C2CCNC2)cn1)c1cc(Br)cc(Cl)c1O` (configuration not stated) the figure was 11 µM; with `O=C(c1nc(NS(=O)(=O)c2cc(Br)cc(Cl)c2O)cn1C1CCCC1)N1CCC(C2CCCN2)CC1` (configuration not stated), 5 µM.
In the case of `O=S(=O)(Nc1cn(C2CCCC2)cn1)c1cc(Br)cc(Cl)c1O`, the inhibition result in assay [1] and in assay [2] was “Active” in each case. Further, the Kd in assay [10] amounted to 0.4 µM.
For `O=S(=O)(Nc1cn(CC2CC2)cn1)c1cc(Br)cc(Cl)c1O`, in assay [10], the Kd was 2.1 µM.

These data come from ChEMBL document CHEMBL4602700, “Discovery of WD Repeat-Containing Protein 5 (WDR5)-MYC Inhibitors Using Fragment-Based Methods and Structure-Based Design” (J Med Chem, 2020).
